By ED50 is commonly meant the dose at which the effect has come halfway, by size or by number of responders. As usually defined, the TD50 is the dose at which the toxic effect under study appears in half of the subjects.

Active and inactive are the calls of the source. The rule behind the calls is not given here.

This note sets out measurements from ChEMBL document CHEMBL2401625, “Synthesis and evaluation of pharmacological properties of some new xanthone derivatives with piperazine moiety” (Bioorg Med Chem Lett, 2013).

The test system of data set [1] is Mus musculus. Nature of the data set: Anticonvulsant activity in CF1 mouse assessed as protection against subcutaneous metrazole-induced seizures at 300 mg/kg, ip after 0.5 hrs. In kind it is functional, organism-based. On the set-up: dose 300 mg/kg. Put shortly:
(§1)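 Mice given compound i.p. at 30, 100 or 300 mg/kg and tested 0.5 or 4 h after dosing. Seizures were induced by maximal electroshock (MES) or subcutaneous metrazole (ScMet). Prevention of seizures counts as protection. Result is recorded as number of animals protected over number tested.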

For data set [2], the system named is Rattus norvegicus. The data set is described as follows: Anticonvulsant activity in Sprague-Dawley rat assessed as protection against maximal electroshock-induced seizures at 30 mg/kg, po after 1 hr. Type of data set: functional, organism-based. On the set-up: dose 30 mg/kg. Put shortly: (§2)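 Rats dosed orally at 30 mg/kg and tested in MES at several time points after dosing. Protection means seizures were prevented. Result is recorded as number of animals protected over number tested.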
In general terms: Protection in the maximal electroshock model is a classic sign of anticonvulsant action.

For data set [3], the system named is Mus musculus. The data set is described as follows: Anticonvulsant activity in CF1 mouse assessed as protection against maximal electroshock-induced seizures at 30 mg/kg, ip after 4 hrs. Type of data set: functional, organism-based. More on the design: dose 30 mg/kg. Put shortly: as §1
The subject of data set [4] is Rattus norvegicus. Nature of the data set: Anticonvulsant activity in Sprague-Dawley rat assessed as protection against maximal electroshock-induced seizures at 30 mg/kg, po after 2 hrs. Type of data set: functional, organism-based. On the set-up: dose 30 mg/kg. The procedure, abridged: as §2
The test system of data set [5] is Mus musculus. The data set is described as follows: Anticonvulsant activity in CF1 mouse assessed as protection against subcutaneous metrazole-induced seizures at 100 mg/kg, ip after 4 hrs. Type of data set: functional, organism-based. On the set-up: dose 100 mg/kg. Put shortly:
as §1

Data set [6] relates to Mus musculus. The data set is described as follows: Anticonvulsant activity in CF1 mouse assessed as protection against maximal electroshock-induced seizures at 100 mg/kg, ip after 4 hrs. In kind it is functional, organism-based. More on the design: dose 100 mg/kg. The procedure, abridged: as §1
Data set [7] relates to Mus musculus. Nature of the data set: Anticonvulsant activity in CF1 mouse assessed as protection against maximal electroshock-induced seizures at 30 mg/kg, ip after 0.5 hrs. Type of data set: functional, organism-based. More on the design: dose 30 mg/kg. The procedure, abridged: as §1
In data set [8] the test system is Mus musculus. Nature of the data set: Anticonvulsant activity in CF1 mouse assessed as protection against maximal electroshock-induced seizures at 300 mg/kg, ip after 4 hrs. Type of data set: functional, organism-based. More on the design: dose 300 mg/kg. The procedure, abridged: as §1
In data set [9] the test system is Mus musculus. Nature of the data set: Anticonvulsant activity in CF1 mouse assessed as protection against subcutaneous metrazole-induced seizures at 30 mg/kg, ip after 0.5 hrs. On the set-up: dose 30 mg/kg. Type of data set: functional, organism-based. Put shortly: as §1
Data set [10] relates to Rattus norvegicus. Nature of the data set: Anticonvulsant activity in Sprague-Dawley rat assessed as protection against maximal electroshock-induced seizures at 30 mg/kg, po after 0.5 hrs. Type of data set: functional, organism-based. More on the design: dose 30 mg/kg. Put shortly:
as §2

The species named for data set [11] is Rattus norvegicus. The data set is described as follows: Displacement of [3H]CGP-12177 from beta1-adrenergic receptor in rat cerebral cortex at 50 uM after 60 mins by scintillation counting. Type of data set: tissue-based. Background: Loss of bound radioactivity is the signal in a displacement assay; it reports binding, not function.
Data set [12] has as its system Rattus norvegicus. The data set is described as follows: Anticonvulsant activity in Sprague-Dawley rat assessed as protection against maximal electroshock-induced seizures at 30 mg/kg, po after 0.25 hrs. More on the design: dose 30 mg/kg. In kind it is functional, organism-based. The procedure, abridged:
as §2

Data set [13] has as its system Mus musculus. The data set is described as follows: Anticonvulsant activity in CF1 mouse assessed as protection against subcutaneous metrazole-induced seizures at 100 mg/kg, ip after 0.5 hrs. Type of data set: functional, organism-based. On the set-up: dose 100 mg/kg. Put shortly:
as §1

Data set [14] concerns Mus musculus. The data set is described as follows: Anticonvulsant activity in CF1 mouse assessed as protection against subcutaneous metrazole-induced seizures at 30 mg/kg, ip after 4 hrs. In kind it is functional, organism-based. More on the design: dose 30 mg/kg. The procedure, abridged: as §1
Data set [15] deals with Mus musculus. Nature of the data set: Anticonvulsant activity in CF1 mouse assessed as protection against subcutaneous metrazole-induced seizures at 300 mg/kg, ip after 4 hrs. In kind it is functional, organism-based. On the set-up: dose 300 mg/kg. The procedure, abridged:
as §1

Data set [16] relates to Mus musculus. Nature of the data set: Neurotoxicity in CF1 mouse assessed as minimal motor impairment at 300 mg/kg, ip after 0.5 hrs by rotorod test. Type of data set: toxicity, organism-based. Particulars: in vivo. More on the design: dose 300 mg/kg, route intraperitoneal. Put shortly:
(§3)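 Rotarod neurotoxicity screen in mice dosed i.p. at 30, 100 or 300 mg/kg, read 0.5 or 4 h after dosing. The animal must stay on a rod rotating at 6 rpm without falling, measured 3 times within 1 min. A fall counts as minimal motor impairment. Result is recorded as impaired animals over animals used.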
In general terms: Falling from the rotarod earlier than controls is read as motor impairment.

In data set [17] the test system is Rattus norvegicus. Nature of the data set: Anticonvulsant activity in po dosed Sprague-Dawley rat assessed as protection against maximal electroshock-induced seizures after 4 hrs. In kind it is functional. Put shortly: (§4)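 Quantitative oral assay in rats, run at a time to peak effect of 4 h. ED50 is the dose protecting 50% of animals against MES or ScMet seizures, with 95% confidence interval. TD50 is the dose giving neurotoxicity in 50% of animals. PI = TD50/ED50.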

Data set [18] deals with Mus musculus. The data set is described as follows: Neurotoxicity in CF1 mouse assessed as minimal motor impairment at 30 mg/kg, ip after 0.5 hrs by rotorod test. In kind it is toxicity, organism-based. More on the design: dose 30 mg/kg, route intraperitoneal. The settings on record: in vivo. Put shortly:
as §3

The test system of data set [19] is Rattus norvegicus. The data set is described as follows: Protective index, ratio of TD50 for po dosed Sprague-Dawley rat assessed as minimal motor impairment by rotorod test to ED50 for po dosed Sprague-Dawley rat assessed as protection against maximal electroshock-induced seizures. In kind it is functional. Put shortly: as §4
Data set [20] has as its system Rattus norvegicus. The data set is described as follows: Neurotoxicity in Sprague-Dawley rat assessed as minimal motor impairment at 30 mg/kg, po after 2 hrs by rotorod test. Particulars: in vivo.
Data set [21] relates to Rattus norvegicus. Nature of the data set: Neurotoxicity in Sprague-Dawley rat assessed as minimal motor impairment at 30 mg/kg, po after 1 hr by rotorod test. The settings on record: in vivo.
The subject of data set [22] is Mus musculus. Nature of the data set: Neurotoxicity in CF1 mouse assessed as minimal motor impairment at 300 mg/kg, ip after 4 hrs by rotorod test. More on the design: dose 300 mg/kg, route intraperitoneal. Type of data set: toxicity, organism-based. Particulars: in vivo. The procedure, abridged:
as §3

Data set [23] has as its system Mus musculus. The data set is described as follows: Neurotoxicity in CF1 mouse assessed as minimal motor impairment at 100 mg/kg, ip after 4 hrs by rotorod test. Type of data set: toxicity, organism-based. More on the design: dose 100 mg/kg, route intraperitoneal. Particulars: in vivo. Put shortly:
as §3

Data set [24] deals with Mus musculus. The data set is described as follows: Neurotoxicity in CF1 mouse assessed as minimal motor impairment at 100 mg/kg, ip after 0.5 hrs by rotorod test. Type of data set: toxicity, organism-based. More on the design: dose 100 mg/kg, route intraperitoneal. The settings on record: in vivo. The procedure, abridged: as §3
Data set [25] relates to Mus musculus. The data set is described as follows: Neurotoxicity in CF1 mouse assessed as minimal motor impairment at 30 mg/kg, ip after 4 hrs by rotorod test. Type of data set: toxicity, organism-based. On the set-up: dose 30 mg/kg, route intraperitoneal. The settings on record: in vivo. Put shortly: as §3
Data set [26] concerns Rattus norvegicus. Nature of the data set: Neurotoxicity in Sprague-Dawley rat assessed as minimal motor impairment at 30 mg/kg, po after 0.25 hrs by rotorod test. The settings on record: in vivo.
The test system of data set [27] is Rattus norvegicus. The data set is described as follows: Neurotoxicity in Sprague-Dawley rat assessed as minimal motor impairment at 30 mg/kg, po after 0.5 hrs by rotorod test. Particulars: in vivo.
The test system of data set [28] is Rattus norvegicus. The data set is described as follows: Neurotoxicity in Sprague-Dawley rat assessed as minimal motor impairment at 30 mg/kg, po after 4 hrs by rotorod test. Particulars: in vivo.
Data set [29] in a line: Neurotoxicity in po dosed Sprague-Dawley rat assessed as minimal motor impairment by rotorod test. Type of data set: toxicity, organism-based. The settings on record: in vivo.
In data set [30] the test system is Rattus norvegicus. Nature of the data set: Anticonvulsant activity in po dosed Sprague-Dawley rat assessed as protection against subcutaneous metrazole-induced seizures after 4 hrs. Type of data set: functional. Put shortly: as §4

As for `COc1ccc2c(=O)c3cc(CN4CCN(C)CC4)ccc3oc2c1`, the outcome in [1], in data set [2], in data set [3], in [4], in data set [5] and in [6] was inactive. The result in data set [7], in data set [9], in data set [10], in data set [12], in [13] and in [14] was inactive. Also, the outcome in data set [15] was inactive. Also, the result in data set [8] was Active. For the same compound, in [11], the inhibition entry is “inactive”.

Turning to `COc1ccc2c(=O)c3cc(CN4CCN(Cc5ccccc5)CC4)ccc3oc2c1`, the Activity result in data set [16], in data set [18], in [20], in data set [21], in data set [22] and in data set [23] was “Non-toxic” in each case. Moreover, the Activity entry in data set [24], in data set [25], in [26], in [27] and in data set [28] was “Non-toxic” in each case. Besides, the ED50 is 105 mg/kg in [17] and > 250 mg/kg in data set [30]. Further, the “Ratio TD50/ED50” value in data set [19] is >2.86. The TD50 in data set [29] is > 300 mg/kg.
